Values after ≈ are worked out from the molar mass of the structure shown. Active and inactive are the calls of the source. The calls are words filed in the database; no cut-off is given here.
Columns and labels:
[1] = test system: Nannizzia gypsea; assay: Antifungal activity against Microsporum gypseum after 48 hrs by broth microdilution method; format: functional
Summary of the method: (§1)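 Broth microdilution against filamentous fungi with serially diluted compounds. Amphotericin B (fungicidal) and fluconazole (fungistatic) were run as controls. Plates were incubated at 30 °C for 48 h.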

[2] = test system: Pichia kudriavzevii; assay: Antifungal activity against Candida krusei ATCC 6258 after 24 hrs by broth microdilution method; format: functional
Summary of the method: (§2)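 Broth microdilution in microplates with a serial dilution series of compounds. Amphotericin B served as the fungicidal control and fluconazole as the fungistatic control. Yeast plates were incubated at 37 °C for 24 h.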

[3] = test system: Escherichia coli; assay: Antimicrobial activity against Escherichia coli ATCC 25922 after 24 hrs by broth microdilution method; format: functional
Summary of the method: (§3)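 Microplate broth microdilution with a serial dilution series of compounds, using chloramphenicol as the antibacterial control. Bacterial plates were incubated at 35 °C for 24 h.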

[4] = test system: Candida parapsilosis; assay: Antifungal activity against Candida parapsilosis ATCC 69548 after 24 hrs by broth microdilution method; format: functional; summary of the method: as §2
[5] = test system: Pseudomonas aeruginosa; assay: Antimicrobial activity against Pseudomonas aeruginosa ATCC 9027 after 24 hrs by broth microdilution method; format: functional; summary of the method: as §3
[6] = test system: Candida tropicalis; assay: Antifungal activity against Candida tropicalis ATCC 750 after 24 hrs by broth microdilution method; format: functional; summary of the method: as §2
[7] = Cytotoxicity against human PBMC after 48 hrs by MTT assay; format: cell-based; settings: PBMC (peripheral blood mononuclear cells)
Summary of the method: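 Normal human PBMC from healthy volunteers were isolated by Ficoll-Hypaque density gradient and seeded at 2.4 × 10⁶ cells/mL. Compounds were added at 100 to 0.06 and cells held 48 h at 37 °C, 5% CO₂. MTT was then added for 4 h, formazan dissolved in DMSO and A560 read. Untreated cells were taken as 100% viability. CC50 was obtained by linear regression.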

[8] = test system: Staphylococcus aureus; assay: Antimicrobial activity against Staphylococcus aureus ATCC 6538 after 24 hrs by broth microdilution method; format: functional; settings: ATCC 6538, 24 h; summary of the method: as §3
[9] = test system: Nakaseomyces glabratus; assay: Antifungal activity against Candida glabrata ATCC 90030 after 24 hrs by broth microdilution method; format: functional; summary of the method: as §2
[10] = test system: Staphylococcus aureus; assay: Ratio of MIC100 for chloramphenicol to MIC100 of compound for Staphylococcus aureus ATCC 6538 after 24 hrs by broth microdilution method; format: functional
[11] = test system: Staphylococcus epidermidis; assay: Antimicrobial activity against Staphylococcus epidermidis ATCC 12228 after 24 hrs by broth microdilution method; format: functional; settings: ATCC 12228, 24 h; summary of the method: as §3
[12] = test system: Bacillus cereus; assay: Antimicrobial activity against Bacillus cereus ATCC 11778 after 24 hrs by broth microdilution method; format: functional; settings: ATCC 11778, 24 h; summary of the method: as §3
[13] = test system: Proteus mirabilis; assay: Antimicrobial activity against Proteus mirabilis ATCC 25933 after 24 hrs by broth microdilution method; format: functional; summary of the method: as §3
[14] = test system: Staphylococcus epidermidis; assay: Ratio of MIC100 for chloramphenicol to MIC100 of compound for Staphylococcus epidermidis ATCC 12228 after 24 hrs by broth microdilution method; format: functional
[15] = test system: Trichophyton tonsurans; assay: Antifungal activity against Trichophyton tonsurans after 48 hrs by broth microdilution method; format: functional; summary of the method: as §1
[16] = test system: Candida albicans; assay: Antifungal activity against Candida albicans ATCC 09548 after 24 hrs by broth microdilution method; format: functional; summary of the method: as §2
[17] = test system: Cryptococcus neoformans; assay: Antifungal activity against Cryptococcus neoformans ATCC 90012 after 24 hrs by broth microdilution method; format: functional; summary of the method: as §2
[18] = test system: Salmonella typhimurium; assay: Antimicrobial activity against Salmonella typhimurium ATCC 14028 after 24 hrs by broth microdilution method; format: functional; settings: Salmonella enterica subsp. enterica serovar Typhimurium; summary of the method: as §3

For `CC(C)=CCC[C@]1(C)[C@@H](CC=C(C)C)C[C@@]2(CC=C(C)C)C(=O)C(C(=O)c3ccc(OS(=O)(=O)c4ccc(C)cc4)c(OS(=O)(=O)c4ccc(C)cc4)c3)=C(O)[C@]1(CC=C(C)C)C2=O`, the MIC50 [1] was “inactive”, the MIC100 [1] was “inactive” and the MIC50 [2] was “inactive”. The MIC100 [2] was “inactive”, the MIC50 [3] was “inactive” and the MIC100 [3] was “inactive”. For the same compound, the MIC50 [4] was “inactive”, the MIC100 [4] was “inactive” and the MIC50 [5] was “inactive”. For the same compound, the MIC100 [5] was “inactive”, the MIC50 [6] was “inactive” and the MIC100 [6] was “inactive”. The CC50 at 48 h [7] was greater than 113 µM, the MIC50 ([8]; read-out: MIC50) was 43 µM (≈ 39.2 µg/mL) and the MIC ([8]; read-out: MIC100) was 2.74 µM (≈ 2.5 µg/mL). For the same compound, the MIC50 [9] was “inactive”, the MIC100 [9] was “inactive” and the Ratio [10] was 4.39. For the same compound, the MIC50 [11] was 2740 µM (≈ 2500 µg/mL), the MIC50 [12] was 171 µM (≈ 156 µg/mL) and the MIC ([12]; read-out: MIC100) was 21.9 µM (≈ 20 µg/mL). For the same compound, the MIC100 [13] was “inactive”, the Ratio [14] was 3.5 and the MIC50 [15] was “inactive”. For the same compound, the MIC100 [15] was “inactive”, the MIC50 [16] was “inactive” and the MIC100 [16] was “inactive”. The MIC100 [17] was “inactive”, the MIC50 ([17]; ATCC 90012, 24 h) was 43.9 µM (≈ 40 µg/mL) and the MIC50 [18] was “inactive”.

— ChEMBL document CHEMBL2010801, “Semisynthesis and antimicrobial activity of novel guttiferone-A derivatives” (Bioorg Med Chem, 2012)
